Screening data: PubChem, several laboratories
Compounds with a hit are over-represented: about 6.7% of the library has one in this group of screens.
Beta cell apopt: beta cell apoptosis inhibition. INS-1E cytokine-induced death, ATP luminescence, 48 h; percent of positive-control rescue, neutral wells zero. 0.8% of 300,000 active. protection from apoptosis, % (no concentration beside the values);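 active = Every replicate reaches about 75%, or at least half do and their mean reaches it too, limit read from the data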;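 note: 0% = cytokine-treated negative control wells and 100% = positive control rescue; higher means more ATP so stronger rescue from cytokine killing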
CHOP inhibitor: blocks CHOP induction under ER stress | inhibition, % at 10 µM | CHO-K1 CHOP-promoter luciferase, tunicamycin-induced, 15-18 h | 3.8% of 220,000 active;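 active = compounds that reduced the stress-induced luciferase reporter signal by more than about 70% of percent inhibition, limit read from the data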;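 note: 0% = tunicamycin plus vehicle and 100% = wells without tunicamycin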
CSC inhib: cancer stem cell inhibition | cancer stem cell-like cells viability, luminescence | inhibition, % at 7.5 µM | AID 2717 | 1.1% of 300,000 active; in the data active = inhibition above about 75%; tested in HMLE shEcad cells
T cruzi inh: T. cruzi replication inhibition | T. cruzi beta-gal in NIH3T3, luminescence, 90 h | inhibition, % (test concentration not listed) | 1.4% of 300,000 active | AID 1885;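 active = mean inhibition across valid replicates above about 55%, limit read from the data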;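 note: signal also drops with host cell toxicity which is not excluded here; 0% = plate median of DMSO wells and 100% = zero luminescence signal; higher percent means less beta-gal luminescence so fewer parasites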
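System – NIH/3T3 host cells with β-galactosidase reporter T. cruzi · Doses – single 50 nL compound addition per well in DMSO · Reagent – 5000 T. cruzi trypomastigotes/well · Medium – Low-serum DMEM with 2% FBS · Timing – ≥90 h infection period, 3 h prior cell attachment · Evaluation – parasite load inhibition, % · Technique – GalScreen luminescence, 60 min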
GRIN3A LBD mod: modulates the human NR3A ligand-binding domain. NR3A LBD differential scanning fluorimetry, Tm shift; 0% = protein alone, 100% = glycine-bound protein. Tm shift relative to glycine control, % at 25 µM. 2.5% of 340,000 active;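 active = melting temperature shift of at least 10% of the positive control shift, at one fixed dose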
PREPL inh: human PREPL enzyme inhibition; Q4J6C6; recombinant PREPL, fluorescence polarization activity-based probe; inhibition, % at 5.96 µM; 0.68% of 320,000 active; AID 2751; in the data active = inhibition above about 43%;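 note: 0% = enzyme with DMSO and 100% = wells lacking enzyme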
Target sequence (Q4J6C6 whole entry, looked up): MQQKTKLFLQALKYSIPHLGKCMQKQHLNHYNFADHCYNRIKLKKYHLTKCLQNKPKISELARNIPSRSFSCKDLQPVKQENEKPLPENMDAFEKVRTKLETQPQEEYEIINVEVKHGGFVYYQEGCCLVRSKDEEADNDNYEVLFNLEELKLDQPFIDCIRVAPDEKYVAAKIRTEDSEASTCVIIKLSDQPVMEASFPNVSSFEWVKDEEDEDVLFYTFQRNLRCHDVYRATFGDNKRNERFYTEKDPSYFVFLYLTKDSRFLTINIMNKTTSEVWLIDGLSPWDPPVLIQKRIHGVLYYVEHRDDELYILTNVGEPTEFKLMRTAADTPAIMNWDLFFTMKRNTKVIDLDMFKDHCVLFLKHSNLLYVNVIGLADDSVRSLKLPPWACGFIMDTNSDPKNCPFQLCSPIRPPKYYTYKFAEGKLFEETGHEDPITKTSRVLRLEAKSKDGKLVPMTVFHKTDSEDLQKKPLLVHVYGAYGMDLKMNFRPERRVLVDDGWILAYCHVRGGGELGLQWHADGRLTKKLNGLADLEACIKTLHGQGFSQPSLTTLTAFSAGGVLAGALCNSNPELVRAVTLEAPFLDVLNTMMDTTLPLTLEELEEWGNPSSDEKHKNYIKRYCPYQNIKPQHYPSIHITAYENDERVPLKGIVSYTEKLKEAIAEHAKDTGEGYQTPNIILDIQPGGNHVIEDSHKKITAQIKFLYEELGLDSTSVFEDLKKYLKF
Active calls of the source: *; u = inconclusive; x = no result shown.

SMILES	Beta cell apopt	CHOP inhibitor	CSC inhib	T cruzi inh	GRIN3A LBD mod	PREPL inh
COc1ccc(Nc2nc(N3CCN(S(=O)(=O)N(C)C)CC3)nc3ccccc23)cc1	x	x	7.5	29.7	2.0	43.0
O=S(=O)(NCCc1csc(-c2ccc(C(F)(F)F)cc2)n1)c1ccc2c(c1)OCCO2	11.0	81.5*	24.0	-12.9	-4.2	-7.6
Cc1ccc(C(=O)O/N=C\c2ccc(N3CCCCC3)c([N+](=O)[O-])c2)cc1	0.2	12.3	-17.4	-0.7	-0.7	17.9
COC(=O)CSc1nc(C)cc(N2CCOCC2)n1	3.6	12.1	0.2	-4.4	-1.2	7.0
Cc1ccccc1C(=O)NCCCNC(=O)c1ccccc1C	x	x	10.5	3.8	-0.2	23.4
Cn1nccc1C(=O)N1CCOCC1	-10.9	x	3.8	-12.0	0.8	0.9
CC(C)[C@H](NC(=O)c1ccco1)C(=O)OCC(=O)c1ccc2c(c1)NC(=O)CO2	-2.3	3.6	-17.0	-1.9	10.9*	-4.0
O=C(c1ccc(-n2cncn2)c([N+](=O)[O-])c1)N1CCN(S(=O)(=O)c2ccccc2F)CC1	-4.8	x	-13.0	-0.4	-0.3	2.1
CCOC(=O)CSc1nc2sc3c(c2c(=O)n1-c1ccc(OCC)cc1)CCN(C)C3	-1.2	x	-15.5	41.5	0.2	9.9
Cc1ccc(S(=O)(=O)N2CCC(C(=O)OCCOc3cccc(C)c3)CC2)cc1	-5.0	x	x	x	20.2*	-5.2
COc1ccc(OC)c(C(=O)CSc2nnc(-c3ccc(OC)c(OC)c3)o2)c1	x	80.4*	x	x	x	x
Cc1ccc(C)c(NC(=O)CSc2nc(=O)n(CCN3CCOCC3)c3c2CCCC3)c1	0.0	x	4.1	9.3	1.1	7.2
O=C(CN1CCCCCCC1)N/N=C/c1ccc([N+](=O)[O-])o1	8.7	x	-1.2	57.8*	1.7	9.6
Oc1ccc(C[C@H]2CNC(=S)N2CC2CCCN2C[C@H](Cc2ccc(O)cc2)N2C[C@H](Cc3ccccc3)N(CC3CCCCCC3)C2=S)cc1 (some centres undefined)	x	x	x	x	19.9*	x
C[C@H](CO)N1C[C@H](C)[C@@H](CN(C)C(=O)NC2CCCCC2)Oc2c(NC(=O)Nc3ccc(C(F)(F)F)cc3)cccc2C1=O	u	x	x	x	10.9*	-5.5
F[B-](F)(F)c1cc2ccccc2s1	x	x	x	x	-3.3	x
O=C(NCc1nnc(SCc2ccc(F)cc2)n1-c1ccc(F)cc1)C12CC3CC(CC(C3)C1)C2	3.5	70.0	33.6	39.4	-1.7	32.8
Cc1cc(Nc2ccc(Cl)cc2)n(-c2cccc(Cl)c2)n1	10.4	71.6*	36.7	1.5	-6.0	21.3
CCn1nc(C)cc1C(=O)n1nc(C)c(Sc2ncccn2)c1C	x	28.3	1.3	x	2.2	-1.2
CCN(CC)CCCOC(=O)c1ccc(OC)cc1O	-4.2	20.8	6.4	83.9*	-0.6	3.6
CC(=O)Nc1ccc(-c2csc(Nc3cc(C)ccn3)n2)cc1	5.0	9.1	-3.5	22.8	24.7*	6.2
Cc1ccc(C(=O)N2N=C(c3ccccc3O)CC2c2ccccc2)cc1 (centres undefined)	7.4	x	-9.7	19.1	0.6	-0.3
COc1cccc(NC(=O)C(=O)N/N=C/c2cc(C)n(-c3ccc(Cl)c(Cl)c3)c2C)c1	2.6	78.3*	13.0	8.6	0.8	7.8
Cc1ccc(-c2ccc(/C=C/C(=O)c3ccccc3)o2)cc1	-6.2	30.1	49.4	24.9	-9.5	10.1
COc1ccc(-c2[nH]c(-c3ccc(C(=O)O)cc3)nc2-c2ccccc2)cc1	-12.3	18.2	-2.6	-23.1	0.8	11.7
SMILES	Beta cell apopt	CHOP inhibitor	CSC inhib	T cruzi inh	GRIN3A LBD mod	PREPL inh
CN1OC[C@@H]2CN[C@H](c3cccc(-c4ccc(C#N)cc4)c3)C[C@@H]21	x	x	x	x	1.0	x
Cc1ccc(N/C(N)=N/c2nc(CSc3nnc(N)s3)cc(=O)[nH]2)cc1	0.6	6.4	4.8	-7.8	0.3	13.7
COc1ccc(C(=O)NCC(=O)OCC(=O)c2ccc3c(c2)NC(=O)CO3)cc1	-6.7	10.1	-11.2	-8.9	-0.3	3.5
O=C(N/N=C/c1ccccc1Cl)c1ccncc1	-0.6	x	3.9	-5.6	0.0	-3.4
Nc1c(-c2ccccc2)c(CSc2nc3ccccc3[nH]2)nn1-c1cccc(Cl)c1	22.8	54.6	17.2	65.9*	1.6	1.9
c1ccc(Cn2nnnc2C(c2ccccc2)N2CCN(c3nc4ccccc4s3)CC2)cc1 (centres undefined)	1.0	33.9	10.7	u	-0.2	26.6
Clc1ccc(CNC2CCCC2)c(Cl)c1	x	-2.2	x	-9.9	-1.1	13.4
O=C(Nc1cccc(S(=O)(=O)c2cccc(NC(=O)c3ccco3)c2)c1)c1ccco1	14.9	13.2	14.5	55.0*	34.9*	-5.2
Cc1ccc(NS(=O)(=O)c2ccc(NC(=O)CSc3ccc(Cl)cc3)cc2)c(C)c1	-5.0	70.3*	12.5	9.5	22.6*	-9.6
Cc1ccc2cc3c(NC(=O)C(C)C)nn(C)c3nc2c1	2.3	78.1*	-1.8	3.5	-0.5	15.0
CCC(C)(C)C1CCc2[nH]nc(C(=O)NCc3ccccn3)c2C1 (centres undefined)	-5.4	x	9.7	x	0.2	-9.8
Cc1nc(-c2ccc(Br)cc2)ccc1C(=O)O	-2.2	6.3	-2.3	-1.1	-6.3	-3.5
